Shown are actives, neighbours in structure and some others; about 3.8% of the full set was active somewhere.
KCNQ1 pot = potentiators or activators of human KCNQ1 potassium channel; CHO-K1 KCNQ1, thallium flux FluxOR fluorescence; active compounds read high; actives 0.35% (n = 310,000); P51787; AID 2648; B-score at 10 µM;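 active means fluorescence ratio B-score, a plate-corrected score, at least three library SD, with initial intensity B-score within 5 SD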
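Test system: CHO-K1 cells stably expressing KCNQ1 / Medium: assay buffer / Also added: depolarizing K+/Tl+ stimulus, K2SO4 and Tl2SO4 each 12.5 mM in 5x stock / Incubation: 90 min dye loading and 20 min compound exposure, both at room temperature / Signal: thallium influx via FluxOR fluorescence, kinetic imaging / Evaluation: B score of baseline-normalized fluorescence ratio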
hERG rescue = compounds protecting human hERG from proarrhythmic drug block | Q12809 | AID 1511 | actives 0.51% (n = 310,000) | activation (rescue from dofetilide block), less the hit threshold, % at 10 µM | CHO-hERG, FluxOR thallium flux, dofetilide IC70 present;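 active means activation above the mean of controls blocked by dofetilide plus 5 SD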;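 further: thallium influx through hERG after potassium depolarization seen as dye fluorescence rise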
KCNK9 block = inhibitors of human KCNK9 two-pore domain potassium channel. B-score at 10 µM. Q9NPC2. HEK293 KCNK9, FluxOR thallium flux fluorescence; active compounds read low. actives 1.2% (n = 310,000);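 active means ratio B-score over 3 SD below the library mean, with starting fluorescence within 5 SD of its mean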;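 further: negative B-score means less thallium flux so channel inhibition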
Kir21 inh = Kir2.1 (mouse) channel inhibition. B-score at 10 µM. P35561. HEK293-Kir2.1, FluxOR thallium flux fluorescence; active compounds read low. AID 1672. actives 0.85% (n = 310,000);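 active means fluorescence ratio B-score at or below minus 3 SD of library scores, with starting-brightness B-score within 2 SD, cut at about -4.2 in these data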;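 further: channel flux triggered by added potassium and thallium sulfate stimulus; B-score of peak minus minimum fluorescence over baseline after thallium stimulus; more negative B-score means stronger Kir2.1 block with less thallium influx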
KCNQ1 inh = human KCNQ1 channel inhibition; CHO-K1 KCNQ1, FluxOR thallium flux fluorescence; active compounds read high; B-score at 10 µM; actives 1.3% (n = 310,000); AID 2642;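 active means compounds whose thallium flux B-score, printed positive for inhibition, exceeds three library SD while starting fluorescence stays within three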;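 further: channel opened by potassium depolarization with thallium stimulus after 20 min compound exposure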
KCNK3 block = human KCNK3 channel inhibition, primary screen; O14649; CHO-KCNK3 thallium flux, FluxOR fluorescence; active compounds read low; B-score at 10 µM; actives 0.84% (n = 340,000);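 active means B-score under library mean minus 4 SD, starting fluorescence ratio at most library mean plus 5 SD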;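 further: more negative B-score means stronger inhibition of thallium flux through KCNK3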
Target sequence (O14649 whole entry, looked up): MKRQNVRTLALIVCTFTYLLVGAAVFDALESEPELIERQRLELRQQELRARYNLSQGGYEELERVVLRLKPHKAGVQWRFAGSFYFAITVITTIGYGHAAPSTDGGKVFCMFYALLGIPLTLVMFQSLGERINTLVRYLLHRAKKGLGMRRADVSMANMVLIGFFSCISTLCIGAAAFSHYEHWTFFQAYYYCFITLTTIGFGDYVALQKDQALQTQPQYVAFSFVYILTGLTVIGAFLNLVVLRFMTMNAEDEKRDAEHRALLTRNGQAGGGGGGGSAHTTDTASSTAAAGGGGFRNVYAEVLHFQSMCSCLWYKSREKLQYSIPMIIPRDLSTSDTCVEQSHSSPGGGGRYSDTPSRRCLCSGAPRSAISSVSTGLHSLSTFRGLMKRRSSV
An asterisk follows results filed as active; i = inactive; . = not tested or not shown.

SMILES	KCNQ1 pot	hERG rescue	KCNK9 block	Kir21 inh	KCNQ1 inh	KCNK3 block
CCOC(=O)c1ccc(N2CCN(c3cc(C)ccc3C)CC2)c(N)c1	i	-7	-6.8*	0.27	i	i
COc1ccc(S(=O)(=O)c2c(O)cc(C)c(NS(=O)(=O)c3ccccc3)c2C)cc1	i	-14	i	-0.29	i	i
CNC(=S)N1CCn2cccc2C1c1cc(OC)c(OC)c(OC)c1 (centres undefined)	i	-10	i	0.01	i	i
Cc1ccc(S(=O)(=O)N[C@@H](Cc2ccccc2)C(=O)CCl)cc1	.	.	.	.	.	i
CC(=O)Nc1ccc(-n2c(C)nc(=O)c(-c3ccccc3)c2C)cc1	i	4.7*	i	0.7	i	i
O=C1S/C(=C\c2ccc(O)c([N+](=O)[O-])c2)C(=O)N1c1ccccc1Cl	i	-11	i	-0.13	10*	i
S=c1[nH]nc(-c2ccccc2)n1/N=C/c1ccc(-c2ccccc2Cl)o1	8*	4	i	0.83	i	i
CCNC(=O)C/C(C)=N/NC(=O)C(=O)Nc1ccc(CC)cc1	i	4.7*	i	-0.4	i	i
CC1CCN(CCCNC(=O)c2ccc(CSCc3cccc(Cl)c3)o2)CC1	i	-13	i	-6.7*	i	i
CCCN1C2CCCC1CC(NC(=O)c1ccccc1OC)C2 (centres undefined)	i	-5	i	-0.49	8*	i
COc1cccc(CNC(=O)C2CCCN(C(=O)c3ccc(Cl)cc3)C2)c1 (centres undefined)	.	.	.	.	.	i
CC1C/C(=N/Nc2nc3ccccc3[nH]2)CC(C)(C)C1 (centres undefined)	i	-7	i	1.1	i	i
CC1CCN(c2nc(CN3CCCCC3)nc3scc(-c4ccccc4)c23)CC1	i	-21	i	-7.6*	i	i
CSCCC(NC(=O)c1ccco1)C(=O)NCC1CCCO1 (centres undefined)	.	.	.	.	.	i
O=S(=O)(c1ccccc1)N1CCN(Cc2ccccc2)CC1	i	1	i	-0.23	i	i
CCN(CC(=O)Nc1c(F)cccc1F)C(=O)C1CCN(C(=O)Nc2ccccc2)CC1	.	.	.	.	.	i
Cc1ccccc1CSc1ccc(S(=O)(=O)N2CCCC2)cn1	.	.	.	.	.	i
Oc1c(C(Nc2cccc(C(F)(F)F)c2)c2ccncc2)ccc2cccnc12 (centres undefined)	i	-4	i	-1.3	13*	i
O=C(NNC(=S)Nc1cccc(Cl)c1)c1ccccc1OC(F)F	i	-15	i	1.2	9*	i
Cc1cc2[nH]c3c(c[n+](C)c4ccccc34)c2cc1C	i	-21	i	-7.8*	i	i
COc1ccc(CCN2C(=O)c3cccc4cccc(c34)C2=O)cc1OC	i	-8	i	-0.03	i	i
O=C(Oc1ccc2ccc(=O)oc2c1)c1ccccc1	i	-11	i	0.67	i	i
COC(=O)c1sccc1S(=O)(=O)NCc1ccc(S(N)(=O)=O)cc1	i	-9	i	-0.5	i	i
CC(Oc1ccc(Br)cc1)C(=O)N1CCc2ccccc21 (centres undefined)	i	-12	i	0.51	i	i
CCC(C)Sc1cc(-c2nc3ccccn3c2NC2CCCCC2)ccc1OC (centres undefined)	i	-12	i	0.25	8*	i
SMILES	KCNQ1 pot	hERG rescue	KCNK9 block	Kir21 inh	KCNQ1 inh	KCNK3 block
CC(=O)c1ccc(NC(=O)Nc2ccc([N+](=O)[O-])cc2)cc1	i	-19	i	-1.1	7*	i
CCc1ccc(/C=c2\s/c(=C\C(=O)C(C)(C)C)[nH]c2=O)cc1	i	4	i	0.73	i	i
O=C(Cn1c(COc2ccccc2)nc2ccccc21)Nc1cccc(Cl)c1	i	6.2*	i	1.1	i	i
NC(=O)c1ncn([C@@H]2O[C@H](CNCc3ccc(-c4cc(C(F)(F)F)ccc4Cl)o3)[C@@H](O)[C@H]2O)n1	.	.	.	.	.	i
C=CC[C@]12CCc3sccc3C1N(c1ccc(C(=O)OCC)cc1)C2=O (some centres undefined)	.	.	.	.	.	i
CC(C)(C)c1ccc(Oc2ccc(N)cn2)cc1	21*	-1	i	-0.2	i	i
COc1cc(NC(=O)c2ccc(S(=O)(=O)N(C)c3ccccc3)cc2)cc(OC)c1	.	.	.	.	.	-9.1*
O=C(CCNS(=O)(=O)c1ccc(F)c(Cl)c1)NCc1ccccc1F	.	.	.	.	.	i
CC(=O)Nc1ccc(S(=O)(=O)N2CCC(C(=O)O)CC2)cc1	10*	0	i	0.73	i	i
COc1cccc(-c2nn(-c3ccccc3)cc2CN(C)Cc2ccno2)c1	i	-8	i	-0.53	i	i
COc1ccc(C(=O)C2CCCN(Cc3ccc4nonc4c3)C2)c(OC)c1 (centres undefined)	i	-16	i	-5.2*	i	i
O=C(OCN1C(=O)C(=O)c2ccccc21)c1ccc(Cl)cc1	i	-6	i	-0.21	i	i
O=C(Nc1ccc(C(=O)Oc2ccccc2)c(O)c1)c1ccco1	i	-10	-7.2*	0.86	i	i
S=c1[nH]cnc2scc(-c3ccc(Cl)cc3)c12	19*	23*	i	-0.01	i	i
CC(=O)c1c(C)nc2ccc([N+](=O)[O-])cc2c1-c1ccccc1	i	-6	i	0.26	i	i
Cc1ccc(C)c(SCC(=O)OCC(=O)NCCNC(=O)COC(=O)CSc2cc(C)ccc2C)c1	i	-11	i	0.83	i	i
COc1ccc(C(=O)Nc2nnc(Cc3ccc(OC)c(OC)c3)s2)cc1	i	-5	i	-0.39	i	i
CC[C@@H](C(=O)[C@@H](C)[C@@H](O)[C@H](C)CCc1ccc(C)c(O)c1C(=O)O)[C@H]1O[C@](CC)([C@H]2CC[C@](O)(CC)[C@H](C)O2)C[C@@H]1C	76*	65*	i	-1.4	i	i
O=C(Nc1ccc(N2CCOCC2)cc1)c1ccc(Cl)nc1	i	-3	i	0.53	i	i
COc1ccc(CN(C)C(c2ccccc2)c2nnnn2-c2ccccc2C)c(OC)c1C (centres undefined)	i	-20	-7.9*	0.89	i	i
NNC(=O)c1sccc1OCc1ccc(Cl)cc1Cl	i	-12	i	-1.8	i	i
CCN1CCCC1CNC(=O)c1ccc2c(c1)NC(=O)/C(=C\c1ccc(C)cc1)S2 (centres undefined)	i	-22	i	-2.8	11*	i
CCN(CC)c1nc2ccccc2nc1-n1nc(C)cc1C	i	-9	i	-4.3*	i	i

Source: PubChem BioAssay
